# Tested on: Acinetobacter baumannii
# Test: Synergistic antibacterial activity against Acinetobacter baumannii PR448 producing OXA-23 assessed as cefepime MIC at 8 ug/ml by broth microdilution method
# Format: functional
# Settings: dose 8 µg/ml
# Method in brief: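 Broth microdilution per CLSI guidelines in frozen panels. Test compound held at fixed 8 mg/L while the partner β-lactam concentration was increased. Run in triplicate; modal MIC reported.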
row,Compound,MIC [mg/L]
1,N#C[C@@H]1CC[C@@H]2CN1C(=O)N2OS(=O)(=O)[O-].[Na+],4

# Tested on: Acinetobacter baumannii
# Test: Synergistic antibacterial activity against Acinetobacter baumannii PR474 producing OXA-23/24/40 assessed as cefepime MIC at 4 ug/ml by broth microdilution method
# Format: functional
# Settings: dose 4 µg/ml
row,Compound,MIC [mg/L]
1,N#C[C@@H]1CC[C@@H]2CN1C(=O)N2OS(=O)(=O)[O-].[Na+],8

# Tested on: Acinetobacter baumannii
# Test: Synergistic antibacterial activity against Acinetobacter baumannii PR319 producing OXA-23/24/40 assessed as cefepime MIC at 4 ug/ml by broth microdilution method
# Format: functional
# Settings: dose 4 µg/ml
row,Compound,MIC [mg/L]
1,N#C[C@@H]1CC[C@@H]2CN1C(=O)N2OS(=O)(=O)[O-].[Na+],> 16

# Tested on: Klebsiella pneumoniae
# Test: Synergistic antibacterial activity against Klebsiella pneumoniae 729/1679 producing KPC-3 assessed as cefepime MIC at 4 ug/ml by broth microdilution method
# Format: functional
# Settings: dose 4 µg/ml
# Method in brief: (§1)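 Broth microdilution per CLSI guidelines, using custom frozen panels. […] Each partner drug was also tested alone. MICs were run in triplicate and the modal value is reported.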
row,Compound,MIC [mg/L]
1,N#C[C@@H]1CC[C@@H]2CN1C(=O)N2OS(=O)(=O)[O-].[Na+],0.5

# Tested on: Klebsiella pneumoniae
# Test: Synergistic antibacterial activity against Klebsiella pneumoniae 729/1679 producing KPC-3 assessed as cefepime MIC at 8 ug/ml by broth microdilution method
# Format: functional
# Settings: dose 8 µg/ml
# Method in brief: as §1
row,Compound,MIC [mg/L]
1,N#C[C@@H]1CC[C@@H]2CN1C(=O)N2OS(=O)(=O)[O-].[Na+],0.25

# Tested on: Klebsiella pneumoniae
# Test: Synergistic antibacterial activity against Klebsiella pneumoniae 1398/2291 producing KPC-3 assessed as meropenem MIC at 4 ug/ml by broth microdilution method
# Format: functional
# Settings: dose 4 µg/ml
# Method in brief: as §1
row,Compound,MIC [mg/L]
1,N#C[C@@H]1CC[C@@H]2CN1C(=O)N2OS(=O)(=O)[O-].[Na+],≤ 0.12

# Tested on: Acinetobacter baumannii
# Test: Synergistic antibacterial activity against ADC deleted Acinetobacter baumannii transfected with pWH1266 producing OXA-24/40 assessed as meropenem MIC at 4 ug/ml by broth microdilution method
# Format: functional
# Settings: dose 4 µg/ml
row,Compound,MIC [mg/L]
1,N#C[C@@H]1CC[C@@H]2CN1C(=O)N2OS(=O)(=O)[O-].[Na+],> 16

# Tested on: Klebsiella pneumoniae
# Test: Synergistic antibacterial activity against Klebsiella pneumoniae 1315/2198 producing KPC-3 assessed as meropenem MIC at 4 ug/ml by broth microdilution method
# Format: functional
# Settings: dose 4 µg/ml
# Method in brief: as §1
row,Compound,MIC [mg/L]
1,N#C[C@@H]1CC[C@@H]2CN1C(=O)N2OS(=O)(=O)[O-].[Na+],≤ 0.12

# Tested on: Klebsiella pneumoniae
# Test: Synergistic antibacterial activity against Klebsiella pneumoniae 776/1742 producing KPC-2 assessed as meropenem MIC at 4 ug/ml by broth microdilution method
# Format: functional
# Settings: dose 4 µg/ml
row,Compound,MIC [mg/L]
1,N#C[C@@H]1CC[C@@H]2CN1C(=O)N2OS(=O)(=O)[O-].[Na+],0.5

# Tested on: Acinetobacter baumannii
# Test: Synergistic antibacterial activity against Acinetobacter baumannii PR381 producing OXA-24/40 assessed as cefepime MIC at 4 ug/ml by broth microdilution method
# Format: functional
# Settings: dose 4 µg/ml
row,Compound,MIC [mg/L]
1,N#C[C@@H]1CC[C@@H]2CN1C(=O)N2OS(=O)(=O)[O-].[Na+],16

# Tested on: Pseudomonas aeruginosa
# Test: Synergistic antibacterial activity against Pseudomonas aeruginosa CL232 assessed as meropenem MIC at 8 ug/ml by broth microdilution method
# Format: functional
# Settings: dose 8 µg/ml
row,Compound,MIC [mg/L]
1,N#C[C@@H]1CC[C@@H]2CN1C(=O)N2OS(=O)(=O)[O-].[Na+],> 16

# Tested on: Klebsiella pneumoniae
# Test: Synergistic antibacterial activity against Klebsiella pneumoniae 1108/1989 producing KPC-3 assessed as meropenem MIC at 8 ug/ml by broth microdilution method
# Format: functional
# Settings: dose 8 µg/ml
# Method in brief: as §1
row,Compound,MIC [mg/L]
1,N#C[C@@H]1CC[C@@H]2CN1C(=O)N2OS(=O)(=O)[O-].[Na+],≤ 0.12

# Tested on: Klebsiella pneumoniae
# Test: Synergistic antibacterial activity against Klebsiella pneumoniae 776/1742 producing KPC-2 assessed as meropenem MIC at 8 ug/ml by broth microdilution method
# Format: functional
# Settings: dose 8 µg/ml
row,Compound,MIC [mg/L]
1,N#C[C@@H]1CC[C@@H]2CN1C(=O)N2OS(=O)(=O)[O-].[Na+],0.25

# Tested on: Klebsiella pneumoniae
# Test: Synergistic antibacterial activity against Klebsiella pneumoniae 1084/1957 producing KPC-3 assessed as meropenem MIC at 8 ug/ml by broth microdilution method
# Format: functional
# Settings: dose 8 µg/ml
# Method in brief: as §1
row,Compound,MIC [mg/L]
1,N#C[C@@H]1CC[C@@H]2CN1C(=O)N2OS(=O)(=O)[O-].[Na+],≤ 0.12

# Tested on: Escherichia coli
# Test: Antibacterial activity against Escherichia coli DH10B transfected with pBC SK (-) OXA-48 by broth microdilution method
# Format: functional
# Settings: not given
row,Compound,MIC [mg/L]
1,N#C[C@@H]1CC[C@@H]2CN1C(=O)N2OS(=O)(=O)[O-].[Na+],> 16

# Tested on: Escherichia coli
# Test: Synergistic antibacterial activity against Escherichia coli DH10B transfected with pBC SK (-) OXA-48 assessed as meropenem MIC at 4 ug/ml by broth microdilution method
# Format: functional
# Settings: dose 4 µg/ml
# Method in brief: as §1
row,Compound,MIC [mg/L]
1,N#C[C@@H]1CC[C@@H]2CN1C(=O)N2OS(=O)(=O)[O-].[Na+],≤ 0.12

# Tested on: Bacteria
# Test: Inhibition of bacteria KPC-2 assessed as second order rate constant K2/K using nitrocefin as substrate
# Settings: not given
# Method in brief: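 Steady-state kinetics, 10 mM phosphate-buffered saline pH 7.4. Progress curves recorded with fixed enzyme and nitrocefin and increasing nM inhibitor. Each curve fitted to a time-course equation to give k_obs. k2/K derived from these and corrected for nitrocefin concentration relative to its Km.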
row,Compound,K
1,N#C[C@@H]1CC[C@@H]2CN1C(=O)N2OS(=O)(=O)[O-].[Na+],2.4 10^5/M/s

# Tested on: Acinetobacter baumannii
# Test: Synergistic antibacterial activity against ADC deleted Acinetobacter baumannii assessed as cefepime MIC at 8 ug/ml by broth microdilution method
# Format: functional
# Settings: dose 8 µg/ml
row,Compound,MIC [mg/L]
1,N#C[C@@H]1CC[C@@H]2CN1C(=O)N2OS(=O)(=O)[O-].[Na+],0.5

# Tested on: Klebsiella pneumoniae
# Test: Synergistic antibacterial activity against Klebsiella pneumoniae 776/1742 producing KPC-2 assessed as cefepime MIC at 8 ug/ml by broth microdilution method
# Format: functional
# Settings: dose 8 µg/ml
row,Compound,MIC [mg/L]
1,N#C[C@@H]1CC[C@@H]2CN1C(=O)N2OS(=O)(=O)[O-].[Na+],1

# Tested on: Acinetobacter baumannii
# Test: Synergistic antibacterial activity against Acinetobacter baumannii PR440 producing OXA-23/24/40 assessed as cefepime MIC at 4 ug/ml by broth microdilution method
# Format: functional
# Settings: dose 4 µg/ml
row,Compound,MIC [mg/L]
1,N#C[C@@H]1CC[C@@H]2CN1C(=O)N2OS(=O)(=O)[O-].[Na+],16

# Tested on: Acinetobacter baumannii
# Test: Synergistic antibacterial activity against Acinetobacter baumannii PR474 producing OXA-23/24/40 assessed as meropenem MIC at 8 ug/ml by broth microdilution method
# Format: functional
# Settings: dose 8 µg/ml
row,Compound,MIC [mg/L]
1,N#C[C@@H]1CC[C@@H]2CN1C(=O)N2OS(=O)(=O)[O-].[Na+],16

# Tested on: Klebsiella pneumoniae
# Test: Synergistic antibacterial activity against Klebsiella pneumoniae jefferson 1773 producing OXA-181 assessed as cefepime MIC at 4 ug/ml by broth microdilution method
# Format: functional
# Settings: dose 4 µg/ml
row,Compound,MIC [mg/L]
1,N#C[C@@H]1CC[C@@H]2CN1C(=O)N2OS(=O)(=O)[O-].[Na+],1

# Tested on: Acinetobacter baumannii
# Test: Synergistic antibacterial activity against Acinetobacter baumannii PR381 producing OXA-24/40 assessed as meropenem MIC at 4 ug/ml by broth microdilution method
# Format: functional
# Settings: dose 4 µg/ml
row,Compound,MIC [mg/L]
1,N#C[C@@H]1CC[C@@H]2CN1C(=O)N2OS(=O)(=O)[O-].[Na+],> 16

# Tested on: Pseudomonas aeruginosa
# Test: Synergistic antibacterial activity against Pseudomonas aeruginosa 839 assessed as meropenem MIC at 8 ug/ml by broth microdilution method
# Format: functional
# Settings: dose 8 µg/ml
row,Compound,MIC [mg/L]
1,N#C[C@@H]1CC[C@@H]2CN1C(=O)N2OS(=O)(=O)[O-].[Na+],1

# Tested on: Klebsiella pneumoniae
# Test: Synergistic antibacterial activity against Klebsiella pneumoniae 935/1884 producing KPC-3 assessed as meropenem MIC at 4 ug/ml by broth microdilution method
# Format: functional
# Settings: dose 4 µg/ml
row,Compound,MIC [mg/L]
1,N#C[C@@H]1CC[C@@H]2CN1C(=O)N2OS(=O)(=O)[O-].[Na+],≤ 0.12

# Tested on: Klebsiella pneumoniae
# Test: Synergistic antibacterial activity against Klebsiella pneumoniae 1354/2241 producing KPC-3 assessed as cefepime MIC at 4 ug/ml by broth microdilution method
# Format: functional
# Settings: dose 4 µg/ml
# Method in brief: as §1
row,Compound,MIC [mg/L]
1,N#C[C@@H]1CC[C@@H]2CN1C(=O)N2OS(=O)(=O)[O-].[Na+],≤ 0.12

# Tested on: Escherichia coli
# Test: Synergistic antibacterial activity against Escherichia coli DH10B transfected with pBC SK (-) KPC-3 assessed as cefepime MIC at 8 ug/ml by broth microdilution method
# Format: functional
# Settings: dose 8 µg/ml
row,Compound,MIC [mg/L]
1,N#C[C@@H]1CC[C@@H]2CN1C(=O)N2OS(=O)(=O)[O-].[Na+],≤ 0.12

# Tested on: Acinetobacter baumannii
# Test: Synergistic antibacterial activity against Acinetobacter baumannii PR323 producing OXA-24/40 assessed as meropenem MIC at 4 ug/ml by broth microdilution method
# Format: functional
# Settings: dose 4 µg/ml
row,Compound,MIC [mg/L]
1,N#C[C@@H]1CC[C@@H]2CN1C(=O)N2OS(=O)(=O)[O-].[Na+],16

# Tested on: Klebsiella pneumoniae
# Test: Synergistic antibacterial activity against Klebsiella pneumoniae 901/1860 producing KPC-3 assessed as meropenem MIC at 8 ug/ml by broth microdilution method
# Format: functional
# Settings: dose 8 µg/ml
row,Compound,MIC [mg/L]
1,N#C[C@@H]1CC[C@@H]2CN1C(=O)N2OS(=O)(=O)[O-].[Na+],≤ 0.12

# Tested on: Klebsiella pneumoniae
# Test: Synergistic antibacterial activity against Klebsiella pneumoniae 761/1723 producing KPC-3 assessed as cefepime MIC at 8 ug/ml by broth microdilution method
# Format: functional
# Settings: dose 8 µg/ml
# Method in brief: as §1
row,Compound,MIC [mg/L]
1,N#C[C@@H]1CC[C@@H]2CN1C(=O)N2OS(=O)(=O)[O-].[Na+],≤ 0.12

# Tested on: Escherichia coli
# Test: Synergistic antibacterial activity against Escherichia coli DH10B transfected with pBC SK (-) OXA-48 assessed as cefepime MIC at 4 ug/ml by broth microdilution method
# Format: functional
# Settings: dose 4 µg/ml
# Method in brief: as §1
row,Compound,MIC [mg/L]
1,N#C[C@@H]1CC[C@@H]2CN1C(=O)N2OS(=O)(=O)[O-].[Na+],≤ 0.12

# Tested on: Klebsiella pneumoniae
# Test: Synergistic antibacterial activity against Klebsiella pneumoniae 761/1723 producing KPC-3 assessed as cefepime MIC at 4 ug/ml by broth microdilution method
# Format: functional
# Settings: dose 4 µg/ml
# Method in brief: as §1
row,Compound,MIC [mg/L]
1,N#C[C@@H]1CC[C@@H]2CN1C(=O)N2OS(=O)(=O)[O-].[Na+],≤ 0.12

# Tested on: Klebsiella pneumoniae
# Test: Synergistic antibacterial activity against Klebsiella pneumoniae 1398/2291 producing KPC-3 assessed as cefepime MIC at 8 ug/ml by broth microdilution method
# Format: functional
# Settings: dose 8 µg/ml
# Method in brief: as §1
row,Compound,MIC [mg/L]
1,N#C[C@@H]1CC[C@@H]2CN1C(=O)N2OS(=O)(=O)[O-].[Na+],0.25

# Tested on: Bacteria
# Test: Inhibition of bacteria KPC-2 assessed as half life using nitrocefin as substrate
# Settings: not given
row,Compound,T1/2 [min]
1,N#C[C@@H]1CC[C@@H]2CN1C(=O)N2OS(=O)(=O)[O-].[Na+],26

# Tested on: Acinetobacter baumannii
# Test: Synergistic antibacterial activity against Acinetobacter baumannii PR440 producing OXA-23/24/40 assessed as cefepime MIC at 8 ug/ml by broth microdilution method
# Format: functional
# Settings: dose 8 µg/ml
row,Compound,MIC [mg/L]
1,N#C[C@@H]1CC[C@@H]2CN1C(=O)N2OS(=O)(=O)[O-].[Na+],> 16

# Tested on: Klebsiella pneumoniae
# Test: Synergistic antibacterial activity against Klebsiella pneumoniae 1354/2241 producing KPC-3 assessed as meropenem MIC at 4 ug/ml by broth microdilution method
# Format: functional
# Settings: dose 4 µg/ml
# Method in brief: as §1
row,Compound,MIC [mg/L]
1,N#C[C@@H]1CC[C@@H]2CN1C(=O)N2OS(=O)(=O)[O-].[Na+],≤ 0.12

# Tested on: Acinetobacter baumannii
# Test: Synergistic antibacterial activity against Acinetobacter baumannii PR363 producing OXA-23 assessed as meropenem MIC at 8 ug/ml by broth microdilution method
# Format: functional
# Settings: dose 8 µg/ml
row,Compound,MIC [mg/L]
1,N#C[C@@H]1CC[C@@H]2CN1C(=O)N2OS(=O)(=O)[O-].[Na+],2
